Results taken from ChEMBL document CHEMBL1142364, “Investigation of the alkenyldiarylmethane non-nucleoside reverse transcriptase inhibitors as potential cAMP phosphodiesterase-4B2 inhibitors” (Bioorg Med Chem Lett, 2008).
Active and inactive are the calls of the source. No cut-off for these calls is given here.

What was measured:
[1] = test system: Human immunodeficiency virus 2; experiment: Antiviral activity against HIV2 ROD in MT4 cells assessed as inhibition of virus-induced cytopathic effect by MTT assay; type: functional, organism-based
Summary of the method: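 MT-4 cells infected with HIV-2 ROD; protection from cytopathic effect read by MTT assay; EC50 is the concentration blocking 50% of virus-induced cell killing.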

[2] = target: 3',5'-cyclic-AMP phosphodiesterase 4B (Homo sapiens) (UniProt Q07343); experiment: Inhibition of PDE4B2 expressed in COS7 cells assessed as cAMP hydrolysis at 100 uM; type: cell-based; settings: COS-7
[3] = test system: Human immunodeficiency virus 1; experiment: Antiviral activity against HIV1 RF in CEM-SS cells assessed as inhibition of virus-induced cytopathic effect by XTT assay; type: functional, organism-based; settings: Human immunodeficiency virus 1, RF
Summary of the method: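 CEM-SS cells infected with HIV-1 RF; XTT cytoprotection read-out; EC50 is the concentration that inhibits 50% of viral cytopathic effect.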

[4] = Cytotoxicity against human MT4 cells; type: cell-based
Summary of the method: (§1)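 Mock-infected CEM-SS or MT-4 cells run alongside the antiviral cultures; CC50 is the concentration causing death of 50% of the cells.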

[5] = target: Human immunodeficiency virus type 1 reverse transcriptase (Human immunodeficiency virus 1, UniProt Q72547); experiment: Inhibition of HIV1 reverse transcriptase
Summary of the method: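 Recombinant HIV-1 RT, p66/51 heterodimer; polymerase activity measured with poly(rC).oligo(dG) as template primer.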

[6] = Cytotoxicity against human CEM-SS cells; type: cell-based; summary of the method: as §1
[7] = test system: Human immunodeficiency virus 1; experiment: Antiviral activity against HIV1 3B in MT4 cells assessed as inhibition of virus-induced cytopathic effect by MTT assay; type: functional, organism-based; settings: Human immunodeficiency virus 1, 3B
Summary of the method: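 Cytoprotection in MT-4 cells infected with HIV-1 IIIB, read by MTT assay; EC50 taken as the concentration giving 50% inhibition of viral cytopathic effect.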

Sequence of 3',5'-cyclic-AMP phosphodiesterase 4B (Homo sapiens) (Q07343 whole entry): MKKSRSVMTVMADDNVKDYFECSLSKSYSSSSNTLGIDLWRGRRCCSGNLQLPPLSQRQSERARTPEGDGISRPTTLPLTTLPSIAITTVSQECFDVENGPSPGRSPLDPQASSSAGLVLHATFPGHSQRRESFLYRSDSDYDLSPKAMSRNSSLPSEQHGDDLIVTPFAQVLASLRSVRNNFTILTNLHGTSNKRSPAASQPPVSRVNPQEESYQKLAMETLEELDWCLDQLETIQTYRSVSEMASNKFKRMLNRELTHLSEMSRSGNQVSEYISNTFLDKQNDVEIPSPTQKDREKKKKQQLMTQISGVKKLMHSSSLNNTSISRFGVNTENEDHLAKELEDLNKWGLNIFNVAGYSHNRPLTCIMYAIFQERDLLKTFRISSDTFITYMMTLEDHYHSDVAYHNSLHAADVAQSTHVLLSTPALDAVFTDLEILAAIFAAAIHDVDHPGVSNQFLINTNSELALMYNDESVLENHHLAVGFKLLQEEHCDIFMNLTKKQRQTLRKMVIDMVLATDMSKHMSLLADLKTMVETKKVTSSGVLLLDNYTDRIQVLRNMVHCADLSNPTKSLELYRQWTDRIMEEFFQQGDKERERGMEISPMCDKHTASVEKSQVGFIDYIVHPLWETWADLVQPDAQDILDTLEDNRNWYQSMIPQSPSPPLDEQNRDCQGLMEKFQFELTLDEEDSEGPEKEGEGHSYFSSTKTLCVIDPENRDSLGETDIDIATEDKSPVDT

Row | SMILES | Activity [1] | inhibition [2] [%] | EC50 [3] [µM] | Activity [2] | CC50 [4] [µM] | EC50 ([1]; Human immunodeficiency virus 2, ROD) [µM] | IC50 [5] [µM] | CC50 [6] [µM] | EC50 [7] [µM]
1 | Cc1ccnc2c1NC(=O)c1cccnc1N2C1CC1 | inactive | – | – | – | – | – | – | – | –
2 | COC(=O)CCCC=C(c1cc(Br)c(OC)c(C(=O)OC)c1)c1cc(Br)c(OC)c(C(=O)OC)c1 | inactive | 40 | 0.001 | – | – | – | – | – | –
3 | COC(=O)c1cc(C(=CCCCc2ccccc2)c2cc(Br)c(OC)c(C(=O)OC)c2)cc(Br)c1OC | – | – | – | inactive | > 198 | 21 | > 100 | > 200 | –
4 | CCCCCC=C(c1cc(Cl)c(OC)c(C(=O)OC)c1)c1cc(Cl)c(OC)c(C(=O)OC)c1 | – | – | 16 | inactive | – | – | – | > 29 | –
5 | COc1ccc(C2CNC(=O)C2)cc1OC1CCCC1 (stereo not drawn) | – | 100 | – | – | – | – | – | – | –
6 | COC(=O)c1cc(C(=CCCCSC)c2cc(Cl)c(OC)c(C(=O)OC)c2)cc(Cl)c1OC | – | 20 | 5.3 | – | – | – | > 100 | > 20 | –
7 | COC(=O)CCCC=C(c1cc(C)c2oc(=O)n(C)c2c1)c1cc(C)c2oc(=O)n(C)c2c1 | inactive | 71 | 0.62 | – | 33 | – | 0.5 | 31 | 0.22
8 | COC(=O)CCC/C=C(\c1cc(C)c(OC)c(C(=O)OC)c1)c1cc(C)c2oc(=O)n(C)c2c1 | inactive | 72 | 0.03 | – | – | – | – | – | 0.09
